Results pooled from the literature.
Protocols differ between the studies behind these lines.
Target: Dual specificity mitogen-activated protein kinase kinase 3 (MAP2K3, Homo sapiens, UniProt P46734)
Sequence (P46734 1-347, as in one of the studies): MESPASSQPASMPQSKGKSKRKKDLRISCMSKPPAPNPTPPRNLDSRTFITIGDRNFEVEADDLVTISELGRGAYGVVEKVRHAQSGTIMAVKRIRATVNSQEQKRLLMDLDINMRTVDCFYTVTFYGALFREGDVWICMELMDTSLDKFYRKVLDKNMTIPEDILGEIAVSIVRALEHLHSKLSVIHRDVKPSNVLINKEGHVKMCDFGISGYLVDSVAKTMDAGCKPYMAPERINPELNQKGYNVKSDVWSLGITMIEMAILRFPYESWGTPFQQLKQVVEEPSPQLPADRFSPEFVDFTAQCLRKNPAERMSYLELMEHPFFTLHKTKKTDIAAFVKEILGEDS

| SMILES | read-out | mode | technique | tested at | quantity | result |
| --- | --- | --- | --- | --- | --- | --- |
| Cc1ccc(C(=O)NCc2ccsc2)cc1C#Cc1cn(C(C)C)c2ncnc(N)c12 | enzyme activity | inhibitor | – | 1 µM | activity vs control | 77% |
| C[C@@H]1CCN(c2nccc(-c3cnn4ncccc34)n2)C1 | binding | – | – | 1 µM | remaining binding | 69% |
| CC/C(=N\NC(=O)NCc1cccc(O)c1)c1ccc(O)c(C)c1O | enzyme activity | inhibitor | – | 0.1 µM | inhibition | -2.5% |
| Cc1sc(C(=O)NC2COC2)cc1-n1cc(NC(=O)Nc2c(F)cccc2Cl)cn1 | enzyme activity | inhibitor | – | 10 µM | remaining activity | 88.8% |
| Cc1ccc(C(=O)Nc2ccc(CN3CCN(C)CC3)c(C(F)(F)F)c2)cc1C#Cc1cnc2cccnn12 | enzyme activity | inhibitor | – | 23.5 nM | remaining activity | 94% |
| Nc1ncnc2occ(-c3ccc(NC(=O)Nc4cc(C(F)(F)F)ccc4F)cc3)c12 | cell-free assay | inhibitor | – | 20 µM | remaining signal | 11% |
| Cc1c(NC(=O)c2cc(C(N)=O)nc3cc(F)ccc23)c(C(F)(F)F)nn1Cc1ccc(C(C)(C)C)cc1 | cell-free assay | – | competition with immobilised ligand | 1 µM | remaining binding | 90% |
| O=C(Nc1cnn(-c2csc(C(=O)NC3COC3)c2)c1)Nc1c(F)cccc1Cl | enzyme activity | inhibitor | – | 5 µM | remaining activity | 111% |
| CC(=O)C1=C(C)N(c2cccc(C(F)(F)F)c2)C(=O)N[C@@H]1c1ccc(C#N)nc1 | cell-free assay | – | competition with immobilised ligand | 1 µM | remaining binding | 95.2% |
| CN1CC(Oc2cnc(C#N)cc2-c2ccn3nc(NC(=O)C4CC4)cc3c2)C1 | enzyme activity | inhibitor | – | 1 µM | inhibition | -8% |
